IC50, inhibition and Activity data for one compound are collected here from ChEMBL document CHEMBL1212693, “Dorsomorphin inhibits BMP signals required for embryogenesis and iron metabolism” (Nat Chem Biol, 2008).

pIC50: −log10 of the molar value. The source made the active and inactive calls. The rule behind the calls is not given here.

The nature of data set [1]: (§1) Inhibition of BMPR1-mediated Smad-1 phosphorylation in BMP4-stimulated mouse PASMC treated 30 mins before BMP4 challenge measured after 30 mins by immunoblot analysis. The procedure, abridged: (§2)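 Mouse PASMCs were held 24 h in 0.5% FCS RPMI, preincubated 30 min with a dose range of compound, then stimulated 30 min with BMP4. Phospho-SMAD1/5/8 and phospho-p38 were detected by immunoblot and quantitated by phosphorimager (RLU). IC50 was derived from a Hill plot of phospho-SMAD1/5/8 inhibition.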
In general terms: In western blotting, separated proteins are transferred to a membrane and probed.

For data set [2], the species on record is Mus musculus. Described as §1. The procedure, abridged: as §2
For data set [3], the species on record is Mus musculus. The data set can be described thus: Inhibition of ALK6-mediated Id1 promoter activity in BMPR2 deficient mouse PASMC at 10 uM by immunoblot analysis. Put shortly:
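BMPR-II–deficient mouse PASMCs at 50% confluence co-transfected with Id1 promoter firefly luciferase (BRE-Luc, 0.3 µg), caALK2, caALK3 or caALK6 (0.6 µg), and pRL-TK Renilla (0.2 µg). Compound (4–10 µM) or vehicle added 1 h after transfection. Activity read as firefly/Renilla ratio by dual luciferase assay; n = 3, mean ± s.d.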

The subject of data set [4] is C2C12. In words: Inhibition of BMPR1-mediated osteoblast differentiation in BMP6-stimulated mouse C2C12 cells assessed as decrease in alkaline phosphatase level at 4 uM by spectrophotometry. It counts as cell-based. Put shortly:
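C2C12 cells were seeded at 2,000 per well in DMEM with 2% FBS and treated in quadruplicate with BMP4 or BMP6 plus compound or vehicle. After 5 d, cells were lysed in TBS with 1% Triton X-100. Lysates were incubated 1 h with p-nitrophenylphosphate and alkaline phosphatase was read as absorbance at 405 nm. Cell count was measured by CyQuant in parallel wells.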

The species entered for data set [5] is Danio rerio. The data set can be described thus: Toxicity in zebrafish assessed as morphological changes at 1 to 4 uM treated at 24 hrs post-fertilization measured on day 10 post-fertilization. Format: organism-based. To be noted: in vivo. Put shortly:
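WT zebrafish embryos were raised in E3 containing phenylthiourea and exposed from 1 d.p.f. to compound (1–4 µM) or DMSO. From 5 d.p.f. larvae were fed 1 h every other day, with medium renewed after each feeding. At 10 d.p.f. they were calcein-stained and checked by brightfield microscopy for gross morphology and function.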

The species entered for data set [6] is Danio rerio. In words: Inhibition of BMPR1 in zebrafish assessed as penetrance of mild embryonic axis dorsalization at 10 uM treated at 2 to 6 hrs post-fertilization measured at 48 hrs. On the set-up: scale not given: the % may be the effect or the level left. Put shortly:
(§3)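 Compound added at the stated times and concentrations. Gross morphology scored visually at up to 48 h.p.f. for dorsalization of the embryonic axis.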

The species named for data set [7] is Danio rerio. In words: Inhibition of BMPR1 in zebrafish assessed as severity of embryonic axis dorsalization at 1 uM treated at 3 hrs post-fertilization measured at 48 hrs. On the set-up: scale not given: the % may be the effect or the level left.
The species entered for data set [8] is Danio rerio. The data set can be described thus: Inhibition of BMPR1 in zebrafish assessed as penetrance of normal embryonic axis dorsalization at 5 uM treated at 3 hrs post-fertilization measured at 48 hrs. On the set-up: scale not given: the % may be the effect or the level left.
Data set [9] is filed under the species Danio rerio. The data set can be described thus: Inhibition of BMPR1 in zebrafish assessed as penetrance of moderate embryonic axis dorsalization at 10 uM treated at 3 hrs post-fertilization measured at 48 hrs. Details: scale not given: the % may be the effect or the level left. The procedure, abridged: as §3

Usually pIC50 stands for the IC50 on a negative log10 scale, so that one unit is a factor of ten. In [1], `c1cc(-c2cnn3cc(-c4ccc(OCCN5CCCCC5)cc4)cnc23)ccn1` [DORSOMORPHIN] showed a pIC50 of 6.33. The inhibition entry in data set [2] and in data set [3] was “Dose-dependent effect” each time. Also, the inhibition result in [4] is “Active”. Also, the Activity entry in data set [5] was “Non-toxic”; in [6] it was 17%; in data set [7], 0%; in data set [8] it was 81%; in [9] it was 98%.
